Screens as filed in PubChem BioAssay.
Hits are enriched below; roughly 1.8% of the tested compounds scored in any of these assays.
SUMO1-SIM PPI = SUMO1-SIM interaction modulation. AID 602429. 360,000 tested, 0.33% active. inhibition, % at 20 µM. SUMO1 binding to a labelled peptide, TR-FRET, 1 h. P63165; in the data active means inhibition above about 37%
STEP block = STEP (human) phosphatase inhibition; inhibition, % at 20 µM; recombinant STEP, OMFP fluorogenic substrate, fluorescence; 360,000 tested, 0.25% active; P54829; AID 588621;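 active means inhibition at 20 µM, scaled per plate between control wells, above about 37%, limit read from the data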;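 further: 0% = DMSO with enzyme and substrate and 100% = substrate only without enzyme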
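Material: STEP (striatal-enriched tyrosine phosphatase) enzyme, cell-free; Compound dosing: 20 µM single dose in 1% DMSO; Technique: fluorescence read at 480 nm ex / 540 nm em; Times: reaction 20 min, ambient temperature; Medium: 50 mM Bis-Tris pH 6.0 with 2.5 mM DTT and 0.005% Tween 20; Also added: OMFP at 25 µM.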
Scp1 inh = blocks human Scp-1 phosphatase activity | Q9GZU7 | Recombinant Scp1, phosphopeptide, malachite green phosphate absorbance | inhibition, % at 20 µM | 340,000 tested, 0.88% active;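 active means inhibition above about 50% at 20 µM, limit read from the data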;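 further: plate controls were DMSO wells with enzyme for no effect and wells lacking enzyme for full effect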
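System: SCP-1 catalytic domain; Reagent: Phospho 17-mer peptide substrate; Doses: one concentration, 20 µM, with 1.0% DMSO; Incubation: 45 min room-temperature reaction, 5 min colour, 30 min stabiliser; Signal: Phosphate-binding colour reagent, absorbance read at 630 nm.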
DNMT1 inh = inhibitors of human DNMT1; P26358; DNMT1 molecular beacon, Hinp1I cleavage, fluorescence; inhibition (reported as % activation of signal), % at 10 µM; 360,000 tested, 0.83% active; in the data active means inhibition above about 50%
LMPTP inh = blocks human LMPTP phosphatase | 360,000 tested, 0.22% active | recombinant LMPTP-A, OMFP fluorogenic substrate, fluorescence intensity | inhibition, % at 20 µM | AID 651560;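 active means compounds that cut the enzyme signal by at least half of the control window in the single-dose screen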;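 further: plate controls were DMSO wells with enzyme plus substrate for no effect and substrate without enzyme for full effect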
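Assay system: LMPTP-A phosphatase enzyme | Input: 0.625 nM enzyme | Also added: Fluorogenic phosphatase substrate OMFP at 400 µM final | Compound dosing: One test concentration per compound, 20 µM, with 3% DMSO overall | Schedule: 50 min enzyme reaction at room temperature, protected from light | Signal: Fluorescence intensity | Benchmarks: no-enzyme and uninhibited controls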
HKDC1 inhibitor = inhibitors of human hexokinase HKDC1. Q2TB90. inhibition, % at 20 µM. recombinant HKDC1, G6PDH/diaphorase resazurin coupled fluorescence. AID 493160. 340,000 tested, 0.16% active;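 active means inhibition above about 35% when tested at 20 µM, limit read from the data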;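 further: plate controls were DMSO wells with enzyme for no effect and DMSO wells lacking enzyme for full effect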
Target sequence (Q2TB90 whole entry, looked up): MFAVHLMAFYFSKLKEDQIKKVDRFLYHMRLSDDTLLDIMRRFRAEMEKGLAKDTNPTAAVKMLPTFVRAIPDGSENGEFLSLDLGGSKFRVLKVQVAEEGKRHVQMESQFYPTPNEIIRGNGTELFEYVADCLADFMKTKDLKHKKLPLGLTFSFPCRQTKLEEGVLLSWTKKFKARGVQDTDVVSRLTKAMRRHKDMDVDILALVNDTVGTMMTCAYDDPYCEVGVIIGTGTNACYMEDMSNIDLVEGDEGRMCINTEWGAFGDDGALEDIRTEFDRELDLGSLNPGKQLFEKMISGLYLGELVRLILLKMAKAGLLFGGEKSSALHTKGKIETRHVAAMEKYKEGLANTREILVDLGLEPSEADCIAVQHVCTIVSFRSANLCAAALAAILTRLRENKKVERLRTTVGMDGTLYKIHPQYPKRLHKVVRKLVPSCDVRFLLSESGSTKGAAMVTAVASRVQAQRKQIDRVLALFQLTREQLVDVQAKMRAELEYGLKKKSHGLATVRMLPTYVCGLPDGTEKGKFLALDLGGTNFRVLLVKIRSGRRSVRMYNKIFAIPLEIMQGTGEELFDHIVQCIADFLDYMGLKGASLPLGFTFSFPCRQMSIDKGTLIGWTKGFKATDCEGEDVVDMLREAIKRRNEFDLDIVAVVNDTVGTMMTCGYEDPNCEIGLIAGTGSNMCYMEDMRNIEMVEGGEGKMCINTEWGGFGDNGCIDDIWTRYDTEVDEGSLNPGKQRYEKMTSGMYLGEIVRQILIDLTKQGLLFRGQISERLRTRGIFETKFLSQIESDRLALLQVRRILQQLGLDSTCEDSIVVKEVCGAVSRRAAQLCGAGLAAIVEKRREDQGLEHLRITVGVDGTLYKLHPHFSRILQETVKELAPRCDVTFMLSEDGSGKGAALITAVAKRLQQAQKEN
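test system = in-house recombinant HK5 (HKDC1) enzyme | amount = HKDC1 at 5 µg/mL | control set = DMSO-enzyme wells negative, buffer-substituted wells positive | compound = one dose of 20 µM, 1% DMSO | schedule = reaction time 90 min, room temperature, protected from light | technique = resorufin fluorescence at 613 nm | reagent = glucose with 1 mM ATP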
Numbers without * were called inactive; . = no result shown.

SMILES	SUMO1-SIM PPI	STEP block	Scp1 inh	DNMT1 inh	LMPTP inh	HKDC1 inhibitor
O=C(CSc1n[nH]c(-c2ccccc2)n1)Nc1ncc(Br)cc1Br	4	3	4	1	-2	48*
CCN=C(N/N=C/c1ccc([N+](=O)[O-])cc1)SC	-22	-2	104*	4	-2	1
Cc1nc(SCc2nc3ccccc3[nH]2)c2oc3cc([N+](=O)[O-])ccc3c2n1	-27	5	0	-4	3	6
CSc1ccccc1NC(=O)c1cc2c(=O)n3ccccc3nc2s1	-3	1	-6	3	1	-4
Cc1ccccc1C1=C/C(=C(\SS/C(C(=O)c2ccc(OCC(=O)O)c(Cl)c2Cl)=C2\C=C(c3ccccc3C)SS2)C(=O)c2ccc(OCC(=O)O)c(Cl)c2Cl)SS1	116*	15	10	47	73*	-29
CCOC(=O)C1CCN(C(=O)c2ccc(NS(=O)(=O)c3ccc4[nH]c(=O)[nH]c4c3)cc2)CC1	-4	1	0	0	-1	-3
COC(=O)C1=C(COc2ccccc2)NC(=O)NC1c1ccc(Br)cc1 (stereo not drawn)	75*	0	41	0	1	-2
CCN1CCN(CCCN(Cc2ccco2)C(=S)Nc2ccc(C)c(Cl)c2)CC1	2	3	-7	-2	-2	-1
Cc1ccc2nc(-c3ccccc3)c(-c3ccccc3)nc2c1	-14	2	-3	3	1	0
Cc1ccc(NC(=O)CSc2nc3ccccc3c3nc(CCc4c(C)n[nH]c4C)nn23)cc1F	43*	-13	-1	-20	-2	1
CCOc1cc(C=O)ccc1OCCSc1ccc(Cl)cc1	-4	0	-14	5	3	-1
O=C(CCN=C1NS(=O)(=O)c2ccccc21)Nc1ccc(F)cc1Cl	0	0	2	-1	-4	1
CC1C(=O)N(Cc2cn(Cc3ccco3)nn2)CCS(=O)(=O)N1Cc1ccc(-c2cccnc2)cc1 (stereo not drawn)	18	0	.	0	54*	.
CN(C(=S)NC(=O)c1ccc(Cl)cc1)C1CCCCC1	5	20	70*	-4	72*	-1
N#C/C(=C\c1coc2ccc(O)cc2c1=O)C(=O)Nc1nc2ccccc2s1	-20	-89	9	84*	9	33
CCOC(=O)Nc1sc(C)nc1-c1ccccc1	-2	3	0	2	-2	-1
CCCCNC(=O)c1nc(C2CCNCC2)oc1-c1cccc(C(F)(F)F)c1	11	.	.	.	60*	.
Cc1ccc(C2(COC(=O)C(C)C)CO2)c(OC(=O)C(C)C)c1 (stereo not drawn)	5	-5	4	26	1	-3
Cc1noc(C)c1NC(=O)N(C)C[C@H]1Oc2c(NS(=O)(=O)c3cn(C)cn3)cccc2C(=O)N([C@H](C)CO)C[C@@H]1C	2	0	-5	2	-2	0
COc1ccc(-n2nc(C(=O)Nc3ccc4c(c3)OCO4)c3c4ccccc4n(C)c3c2=O)cc1	-2	1	-15	-1	2	-3
CC1=C(C#N)c2nc(N)c(C#N)c(C)c2/C1=C\c1ccc(-c2ccccc2C(=O)O)o1	30	19	63*	62*	24	17
Nc1cccc2c(O)cc(S(=O)(=O)O)cc12	76*	92*	93*	114*	78*	25
COc1ccc(OC)c(-c2c3cc(O)c(=O)cc-3oc3cc(O)c(O)cc23)c1	25	16	68*	150*	78*	34
COc1cc(C(=O)NNC(=O)C2CC2)cc(OC)c1OC	-1	0	-9	0	-2	-5
Oc1ccc(C=NNC(=S)Nc2ccc(F)cc2)c(O)c1	53*	-5	-10	-5	1	-34
SMILES	SUMO1-SIM PPI	STEP block	Scp1 inh	DNMT1 inh	LMPTP inh	HKDC1 inhibitor
Cc1csc(NC(=O)c2ccc(Br)s2)n1	1	-1	77*	-1	0	0
CC(C)C[C@H]1COc2cccc(N3CCN(Cc4ccccc4F)CC3)c2S(=O)(=O)N1	-2	.	.	.	1	.
N#Cc1ccc(NC(=O)c2sc3cc(C(F)(F)F)cnc3c2-c2cccs2)cc1	56*	2	-12	0	0	-1
O=C(Cc1ccccc1F)Nc1cc(S(=O)(=O)N2CCOCC2)ccc1N1CCCC1	7	-5	-1	2	-2	-5
C=CCN(c1nc(C)cc(OC)n1)S(=O)(=O)c1ccccc1	1	2	0	-3	1	-8
NC(=S)N/N=C/c1cccc(O)c1O	2	2	-3	0	4	12
CN1/C(=C/C=C/c2n(C)c3cc([N+](=O)[O-])c([N+](=O)[O-])cc3[n+]2C)C(C)(C)c2ccccc21	-16	24	.	6	58*	.
CCCCN(C=O)c1c(CC)nc2c(OCC(=O)c3ccc(F)cc3)cccn12	-5	0	.	-1	0	.
Cc1ccc(N2C(=O)[C@@H]3[C@H](C2=O)[C@H]2C=C(C(=O)c4ccccc4)C=CN2[C@@H]3C(=O)c2ccc(Cl)cc2)cc1	-14	4	1	-13	1	3
CC(=O)Oc1cc(C(=O)OCC(=O)N2CCc3ccccc3C2)cc(OC(C)=O)c1OC(C)=O	7	6	53*	5	2	-5
Cc1cccc(C)c1NC(=O)CN1C(=O)S/C(=C\c2cccn2C)C1=O	-2	2	2	18	0	-7
COc1cc2c(ccc3cc(OC)c(OC)c(O)c32)cc1O	34	53*	69*	85*	62*	16
CC(Oc1ccc2c3c(c(=O)oc2c1)CCC3)C(=O)NCc1cccnc1 (stereo not drawn)	-2	-1	5	2	0	-4
C#CCOCCOCCOCCNc1nc(N2CCN(C(=O)CCCCCCCCCCNC(=O)[C@H]([C@@H](C)CC)n3cc(CCCCN=C(N)N)nn3)CC2)nc(N2CCN(C(=O)CCCCCCCCCCNC(=O)[C@@H]([C@H](C)O)n3cc(C)nn3)CC2)n1	86*	6	35	-108	9	1
CCN1CCCC1CN(Cc1cc2ccc(C)cc2[nH]c1=O)C(=S)Nc1ccc(F)cc1 (stereo not drawn)	4	-2	9	-10	0	12
CC1(C)CC(=O)C=C(CN2C(=O)c3ccccc3C2=O)C1=O	-17	0	-8	3	0	-8
O=C(c1ccc([N+](=O)[O-])cc1)N1CCN(C(=O)c2ccco2)CC1	-26	-3	9	1	-3	-8
C/C(N)=C(/C#N)C(=O)CSc1nc2ccccc2c(=O)n1Cc1ccc(F)cc1	0	24	73*	34	17	3
O=C(O)CN1C(=O)/C(=C\c2ccccc2OCc2ccc(Cl)cc2Cl)SC1=S	12	16	6	20	7	12
Cc1nc(CN(C)C(=O)CC2C(=O)NCCN2Cc2ccc(-c3ccccc3)cc2)cs1 (stereo not drawn)	-6	0	-4	-9	0	2
CC(C)C[C@H](NC(=O)OCC1c2ccccc2-c2ccccc21)C(=O)O	3	-2	-6	0	0	-4
